Reference: ChEMBL document CHEMBL2417469, “Synthesis of novel analogs of 2-pyrazoline obtained from [(7-chloroquinolin-4-yl)amino]chalcones and hydrazine as potential antitumor and antimalarial agents” (Eur J Med Chem, 2013)

How the values were obtained:
Format in all cases: functional
IGROV-1 = assay: Cytotoxicity against human IGROV1 cells after 48 hrs by SRB assay; settings: IGROV-1, 48 h
Method in brief: (§1)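 NCI 60-cell-line screen. Cells preincubated 24 h at 37 °C, 5% CO2; time-zero plates TCA-fixed. Compounds dissolved in DMSO and tested at five concentrations (100, 10, 1.0, 0.1, 0.01 µM) for 48 h continuous exposure. Adherent cells fixed with cold TCA (10% final), then SRB stained; absorbance at 515 nm. GI50, TGI and LC50 calculated from growth relative to time-zero and untreated controls.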

BT-549 = assay: Cytotoxicity against human BT549 cells after 48 hrs by SRB assay; settings: BT-549, 48 h; method in brief: as §1
A498 = assay: Cytotoxicity against human A498 cells after 48 hrs by SRB assay; settings: A498, 48 h; method in brief: as §1
UO-31 = assay: Cytotoxicity against human UO31 cells after 48 hrs by SRB assay; settings: UO-31, 48 h
Method in brief: (§2)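 NCI 60-cell screen. Cells grew 24 h (37 °C, 5% CO2) before compound was added. Compounds were in DMSO and diluted in medium with gentamicin, then tested at five levels (100, 10, 1.0, 0.1, 0.01 µM) with 48 h continuous exposure. Adherent cells were fixed with TCA (10% final) and stained with 0.4% SRB, absorbance read at 515 nm. A time-zero plate was included. LC50 is the concentration giving 50% loss of protein relative to time zero.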

OVCAR-4 = assay: Cytotoxicity against human OVCAR4 cells after 48 hrs by SRB assay; settings: OVCAR-4, 48 h; method in brief: as §1
SW-620 = assay: Cytotoxicity against human SW620 cells after 48 hrs by SRB assay; settings: SW-620, 48 h; method in brief: as §2
SK-OV-3 = assay: Cytotoxicity against human SKOV3 cells after 48 hrs by SRB assay; settings: SK-OV-3, 48 h; method in brief: as §1
HCT-15 = assay: Cytotoxicity against human HCT15 cells after 48 hrs by SRB assay; settings: HCT-15, 48 h; method in brief: as §1
LOX IMVI = assay: Cytotoxicity against human LOXIMVI cells after 48 hrs by SRB assay; method in brief: as §1
786-0 = assay: Cytotoxicity against human 786-0 cells after 48 hrs by SRB assay; settings: 786-0, 48 h; method in brief: as §1
NCI-H522 = assay: Cytotoxicity against human NCI-H522 cells after 48 hrs by SRB assay; settings: NCI-H522, 48 h; method in brief: as §1
A549 = assay: Cytotoxicity against human A549/ATCC cells after 48 hrs by SRB assay; settings: A549, 48 h; method in brief: as §1
SR = assay: Cytotoxicity against human SR cells after 48 hrs by SRB assay; method in brief: as §2
UACC-257 = assay: Cytotoxicity against human UACC257 cells after 48 hrs by SRB assay; settings: UACC-257, 48 h; method in brief: as §2
M14 = assay: Cytotoxicity against human M14 cells after 48 hrs by SRB assay; settings: M14, 48 h; method in brief: as §1
PC-3 = assay: Cytotoxicity against human PC3 cells after 48 hrs by SRB assay; settings: PC-3, 48 h; method in brief: as §1
HT-29 = assay: Cytotoxicity against human HT-29 cells after 48 hrs by SRB assay; settings: HT-29, 48 h; method in brief: as §1
DU-145 = assay: Cytotoxicity against human DU145 cells after 48 hrs by SRB assay; settings: DU-145, 48 h; method in brief: as §1
RXF 393 = assay: Cytotoxicity against human RXF393 cells after 48 hrs by SRB assay; settings: RXF 393, 48 h; method in brief: as §1
SF-295 = assay: Cytotoxicity against human SF295 cells after 48 hrs by SRB assay; settings: SF-295, 48 h; method in brief: as §1
NCI/ADR-RES = assay: Cytotoxicity against human NCI/ADR-RES cells after 48 hrs by SRB assay; method in brief: as §1
MOLT-4 = assay: Cytotoxicity against human MOLT4 cells after 48 hrs by SRB assay; settings: MOLT-4, 48 h; method in brief: as §1
SNB-75 = assay: Cytotoxicity against human SNB75 cells after 48 hrs by SRB assay; settings: SNB-75, 48 h; method in brief: as §2
Hs-578T = assay: Cytotoxicity against human Hs578T cells after 48 hrs by SRB assay; method in brief: as §1
SF-539 = assay: Cytotoxicity against human SF539 cells after 48 hrs by SRB assay; settings: SF-539, 48 h; method in brief: as §1
NCI-H23 = assay: Cytotoxicity against human NCI-H23 cells after 48 hrs by SRB assay; settings: NCI-H23, 48 h; method in brief: as §1
CAKI-1 = assay: Cytotoxicity against human Caki1 cells after 48 hrs by SRB assay; settings: CAKI-1, 48 h; method in brief: as §1
CCRF-CEM = assay: Cytotoxicity against human CCRF-CEM cells after 48 hrs by SRB assay; method in brief: as §1
MDA-MB-468 = assay: Cytotoxicity against human MDA-MB-468 cells after 48 hrs by SRB assay; settings: MDA-MB-468, 48 h; method in brief: as §1
UACC-62 = assay: Cytotoxicity against human UACC62 cells after 48 hrs by SRB assay; settings: UACC-62, 48 h; method in brief: as §2
KM12 = assay: Cytotoxicity against human KM12 cells after 48 hrs by SRB assay; settings: KM12, 48 h; method in brief: as §1
HL-60(TB) = assay: Cytotoxicity against human HL-60(TB) cells after 48 hrs by SRB assay; settings: HL-60, 48 h; method in brief: as §1
COLO 205 = assay: Cytotoxicity against human COLO205 cells after 48 hrs by SRB assay; settings: COLO 205, 48 h; method in brief: as §1
U-251 = assay: Cytotoxicity against human U251 cells after 48 hrs by SRB assay; settings: U-251, 48 h; method in brief: as §2
Malme-3M = assay: Cytotoxicity against human MALME-3M cells after 48 hrs by SRB assay; method in brief: as §1
MDA-MB-231 = assay: Cytotoxicity against human MDA-MB-231 cells after 48 hrs by SRB assay; settings: MDA-MB-231, 48 h; method in brief: as §1
[1] = read-out: LC50 (the source's name)

`COc1cc(C2CC(c3cccc(Nc4ccnc5cc(Cl)ccc45)c3)=NN2C=O)cc(OC)c1OC` (configuration not stated) showed a GI50 (IGROV-1) of 3.29 µM, an LC50 (concentration killing 50% of cells relative to time zero) (IGROV-1) greater than 100 µM and a GI50 (BT-549) of 390 nM. It also gave an LC50 (50% net cell kill vs time zero) (BT-549) of 4.61 µM, a GI50 (A498) of 290 nM and a CC50 (A498; [1]) greater than 100 µM. It also gave a GI50 (UO-31) of 1300 nM, an LC50 (UO-31) greater than 100 µM and a GI50 (OVCAR-4) of 1130 nM. It also gave an LC50 (OVCAR-4) greater than 100 µM, a GI50 (SW-620) of 470 nM and an LC50 (SW-620) greater than 100 µM. For the same molecule, the GI50 (SK-OV-3) was 1400 nM, the LC50 (concentration killing 50% of cells) (SK-OV-3) was greater than 100 µM and the GI50 (HCT-15) was 550 nM. The LC50 (concentration killing 50% of cells relative to time zero) (HCT-15) was greater than 100 µM, the GI50 (LOX IMVI) was 710 nM and the LC50 (LOX IMVI) was greater than 100 µM. It also gave a GI50 (786-0) of 840 nM, an LC50 (786-0) of 76.3 µM and a GI50 (NCI-H522) of 750 nM. For the same molecule, the CC50 (NCI-H522; [1]) was greater than 100 µM, the GI50 (A549) was 660 nM and the CC50 (A549; [1]) was greater than 100 µM. It also gave a GI50 (SR) of 340 nM, an LC50 (SR) greater than 100 µM and a GI50 (UACC-257) of 1400 nM. The LC50 (UACC-257) was greater than 100 µM, the GI50 (M14) was 350 nM and the CC50 (M14; [1]) was 57.5 µM. It also gave a GI50 (PC-3) of 1460 nM, an LC50 (PC-3) greater than 100 µM and a GI50 (HT-29) of 400 nM. It also gave an LC50 (HT-29) of 4.99 µM, a GI50 (DU-145) of 2680 nM and an LC50 (concentration killing 50% of cells) (DU-145) greater than 100 µM. For the same molecule, the GI50 (RXF 393) was 1540 nM, the LC50 (concentration killing 50% of cells) (RXF 393) was 73.4 µM and the GI50 (SF-295) was 380 nM. For the same molecule, the LC50 (SF-295) was greater than 100 µM, the GI50 (NCI/ADR-RES) was 1360 nM and the CC50 (NCI/ADR-RES; [1]) was greater than 100 µM. It also gave a GI50 (MOLT-4) of 590 nM, an LC50 (MOLT-4) greater than 100 µM and a GI50 (SNB-75) of 380 nM. For the same molecule, the LC50 (50% net cell kill) (SNB-75) was 51 µM, the GI50 (Hs-578T) was 680 nM and the LC50 (50% net cell kill) (Hs-578T) was greater than 100 µM. It also gave a GI50 (SF-539) of 810 nM, a CC50 (SF-539; [1]) of 55.5 µM and a GI50 (NCI-H23) of 1380 nM. It also gave a CC50 (NCI-H23; [1]) greater than 100 µM, a GI50 (CAKI-1) of 550 nM and an LC50 (CAKI-1) of 12.1 µM. It also gave a GI50 (CCRF-CEM) of 650 nM, an LC50 (concentration killing 50% of cells relative to time zero) (CCRF-CEM) greater than 100 µM and a GI50 (MDA-MB-468) of 300 nM. For the same molecule, the LC50 (MDA-MB-468) was 23.3 µM, the GI50 (UACC-62) was 720 nM and the CC50 (UACC-62; [1]) was 84 µM. The GI50 (KM12) was 500 nM, the LC50 (concentration killing 50% of cells) (KM12) was greater than 100 µM and the GI50 (HL-60(TB)) was 260 nM. It also gave a CC50 (HL-60(TB); [1]) of 3.97 µM, a GI50 (COLO 205) of 640 nM and an LC50 (COLO 205) greater than 100 µM. It also gave a GI50 (U-251) of 450 nM, a CC50 (U-251; [1]) greater than 100 µM and a GI50 (Malme-3M) of 810 nM. The LC50 (Malme-3M) was greater than 100 µM, the GI50 (MDA-MB-231) was 1600 nM and the LC50 (concentration killing 50% of cells present at time zero) (MDA-MB-231) was greater than 100 µM.
